14 compounds from ChEMBL document CHEMBL4609990, “Design and synthesis of cyanamides as potent and selective N-acylethanolamine acid amidase inhibitors” (Bioorg Med Chem, 2020) can be followed below.

A value given as a limit tells only on which side of the number the result lay.

For data set [1], the target named is T1, N-acylethanolamine-hydrolyzing acid amidase (Homo sapiens) (UniProt Q02083).
T1 sequence (whole entry): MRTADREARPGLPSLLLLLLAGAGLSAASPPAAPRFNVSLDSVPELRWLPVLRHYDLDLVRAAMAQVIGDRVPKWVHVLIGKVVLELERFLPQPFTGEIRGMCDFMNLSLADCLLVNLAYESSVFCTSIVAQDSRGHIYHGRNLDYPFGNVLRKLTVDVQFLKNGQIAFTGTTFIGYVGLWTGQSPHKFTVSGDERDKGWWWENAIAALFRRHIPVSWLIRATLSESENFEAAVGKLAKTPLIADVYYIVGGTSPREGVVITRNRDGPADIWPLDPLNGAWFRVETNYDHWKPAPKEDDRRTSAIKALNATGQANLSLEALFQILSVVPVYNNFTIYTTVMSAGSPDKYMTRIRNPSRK
The data set can be described thus: Irreversible inhibition of activated human NAAA assessed as ratio of Kinact/Ki using fluorogenic PAMCA and N-4-methylcoumarin as substrate.

Data set [2] can be described thus: Half life in rat liver microsomes at 1 uM in presence of NADPH by LC-MS/MS. For orientation: Microsomes from liver hold many membrane-bound enzymes, among them those of drug oxidation.
A short description of data set [3]: Half life in human liver microsomes at 1 uM in presence of NADPH by LC-MS/MS.
For data set [4], the target named is T2, N-acylethanolamine-hydrolyzing acid amidase (Homo sapiens, UniProt Q02083).
T2 sequence (Q02083 whole entry): T1 sequence (whole entry)
The data set can be described thus: Inhibition of activated human NAAA using fluorogenic PAMCA and N-4-methylcoumarin as substrate incubated for 90 mins by fluorescence based assay. The procedure, abridged: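 Purified activated hNAAA (final 0.25 µg/mL) in 100 mM citrate-phosphate pH 4.5, 3 mM DTT, 0.1% Triton X-100, 0.05% BSA, 150 mM NaCl; compound in DMSO preincubated 90 min at room temperature. PAMCA added (final 5 µM), reaction at 37 °C for 90 min, fluorescence ex 360/em 460 nm read every 10 min. RFU converted to AMC via AMC standard curve. IC50 from eight concentrations, triplicate.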

Data set [5] is filed under the species Homo sapiens. Description: Selectivity index, ratio of IC50 for human hexaHis-tagged MGL expressed in Escherichia coli BL21 (DE3) using fluorogenic AHMMCE as substrate preincubated for 1 hr followed by substrate addition by fluorimetric assay to IC50 human NAAA using fluorogenic PAMCA and N-4-methylcoumarin as substrate incubated for 90 mins by fluorescence based assay.

Data set [6] can be described thus: Half life in human plasma by HPLC analysis.
Data set [7] is filed under the species Homo sapiens. Description: Selectivity index, ratio of IC50 for full length human ABHD6 using AHMMCE as substrate preincubated for 1 hr followed by substrate addition by fluorimetric assay to IC50 human NAAA using fluorogenic PAMCA and N-4-methylcoumarin as substrate incubated for 90 mins by fluorescence based assay.
The species named for data set [8] is Homo sapiens. Description: Selectivity index, ratio of IC50 for recombinant human FAAH expressed in Escherichia coli using fluorogenic AAMCA as substrate by fluorimetric assay to IC50 human NAAA using fluorogenic PAMCA and N-4-methylcoumarin as substrate incubated for 90 mins by fluorescence based assay.
The target of data set [9] is T3, Fatty-acid amide hydrolase 1 (Homo sapiens) (UniProt O00519).
T3 sequence (whole entry): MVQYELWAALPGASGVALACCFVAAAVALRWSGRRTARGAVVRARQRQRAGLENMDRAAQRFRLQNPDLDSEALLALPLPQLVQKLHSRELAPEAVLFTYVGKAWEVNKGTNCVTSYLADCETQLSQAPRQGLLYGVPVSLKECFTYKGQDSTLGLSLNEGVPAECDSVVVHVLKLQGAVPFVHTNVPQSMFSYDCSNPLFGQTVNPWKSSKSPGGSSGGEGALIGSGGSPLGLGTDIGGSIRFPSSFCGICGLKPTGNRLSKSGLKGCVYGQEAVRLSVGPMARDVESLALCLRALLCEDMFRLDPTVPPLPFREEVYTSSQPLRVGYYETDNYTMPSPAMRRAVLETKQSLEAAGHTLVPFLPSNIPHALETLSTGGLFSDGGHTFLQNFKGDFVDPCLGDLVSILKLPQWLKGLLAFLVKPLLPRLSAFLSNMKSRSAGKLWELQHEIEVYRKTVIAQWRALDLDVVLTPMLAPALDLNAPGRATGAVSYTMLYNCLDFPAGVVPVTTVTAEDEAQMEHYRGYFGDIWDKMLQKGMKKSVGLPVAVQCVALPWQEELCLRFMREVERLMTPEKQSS
Description: Inhibition of recombinant human FAAH expressed in Escherichia coli at 1 uM using fluorogenic AAMCA as substrate by fluorimetric assay relative to control. In a few lines: (§1)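 Human recombinant FAAH expressed in E. coli and purified; fluorometric assay with arachidonoyl 7-amino-4-methylcoumarin amide (AAMCA) as substrate; IC50 by curve fitting, or percent inhibition at 1 µM.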

The target of data set [10] is T4, Monoglyceride lipase (Homo sapiens) (UniProt Q99685).
T4 sequence (whole entry): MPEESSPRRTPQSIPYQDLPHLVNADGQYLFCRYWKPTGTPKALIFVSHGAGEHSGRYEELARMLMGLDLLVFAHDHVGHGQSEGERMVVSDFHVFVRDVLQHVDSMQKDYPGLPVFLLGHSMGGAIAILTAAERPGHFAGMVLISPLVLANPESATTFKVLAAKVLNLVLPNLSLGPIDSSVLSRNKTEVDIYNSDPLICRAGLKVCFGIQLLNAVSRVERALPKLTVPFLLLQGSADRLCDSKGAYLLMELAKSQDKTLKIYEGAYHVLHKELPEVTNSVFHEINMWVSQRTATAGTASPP
Description: Inhibition of recombinant human hexaHis-tagged MGL expressed in Escherichia coli BL21 (DE3) at 1 uM using fluorogenic AHMMCE as substrate preincubated for 1 hr followed by substrate addition by fluorimetric assay relative to control. The procedure, abridged: (§2)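 Human recombinant MGL expressed in E. coli and purified; fluorometric assay using arachidonoyl 7-hydroxy-6-methoxy-4-methylcoumarin ester (AHMMCE) as substrate; IC50 by curve fitting, or percent inhibition at 1 µM.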

The species entered for data set [11] is Homo sapiens. Description: Selectivity index, ratio of IC50 for human Cathepsin K using […] as substrate preincubated with enzyme for 90 mins followed by substrate addition by fluorimetry analysis to IC50 human NAAA using fluorogenic PAMCA and N-4-methylcoumarin as substrate incubated for 90 mins by fluorescence based assay.
Data set [12] concerns the target T5, Fatty-acid amide hydrolase 1 (Homo sapiens, UniProt O00519).
T5 sequence (O00519 whole entry): T3 sequence (whole entry)
The data set can be described thus: Inhibition of recombinant human FAAH expressed in Escherichia coli using fluorogenic AAMCA as substrate by fluorimetric assay. In a few lines: as §1

For the next data set, the target named is T6, Cathepsin K (Homo sapiens, UniProt P43235).
T6 sequence (P43235 whole entry): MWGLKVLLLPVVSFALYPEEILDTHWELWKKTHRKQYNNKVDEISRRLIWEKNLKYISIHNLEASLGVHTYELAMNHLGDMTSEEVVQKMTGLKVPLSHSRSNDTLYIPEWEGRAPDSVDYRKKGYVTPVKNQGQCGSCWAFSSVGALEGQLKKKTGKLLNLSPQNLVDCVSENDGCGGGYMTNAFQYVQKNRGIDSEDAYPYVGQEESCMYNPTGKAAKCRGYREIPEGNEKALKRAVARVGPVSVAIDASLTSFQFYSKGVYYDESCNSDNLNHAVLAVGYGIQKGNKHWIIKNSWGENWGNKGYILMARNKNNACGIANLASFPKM
Description: Inhibition of recombinant human Cathepsin K using Z-Phe-Arg-AMC as substrate preincubated with enzyme for 120 mins followed by substrate addition by fluorimetry analysis.

Data set [13] has as its target T2, N-acylethanolamine-hydrolyzing acid amidase. The data set can be described thus: Inhibition of NAAA (unknown origin).
Data set [14] is described as follows: Half life in rat plasma by HPLC analysis.
Data set [15] in a line: Half life in artificial gastric fluid by HPLC analysis. It is filed as physicochemical. The procedure, abridged:
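Compound at 200 μM incubated in artificial gastric juice; reaction quenched with acetonitrile and samples analysed by HPLC to estimate half-life (min).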

The target in a further data set is T7, Monoglyceride lipase (Homo sapiens, UniProt Q99685).
T7 sequence (Q99685 whole entry): T4 sequence (whole entry)
The data set can be described thus: Inhibition of recombinant human hexaHis-tagged MGL expressed in Escherichia coli BL21 (DE3) using fluorogenic AHMMCE as substrate preincubated for 1 hr followed by substrate addition by fluorimetric assay. The procedure, abridged: as §2

For the compound `N#CN1CC(OCc2ccc(-c3ccc(C(F)(F)F)cc3)cc2)C1`, the Ratio in data set [1] turned out to be 2.74 ×10⁶ /M/s. The figures for the half-life at 1 µM in data set [2] (liver microsomes) and in data set [3] (liver microsomes) were 8.9 min and 6.8 min, respectively. For the same compound, in [4], the concentration for half-maximal inhibition (IC50) was found to be 1.6 nM.
For `COc1cccc(-c2ccc(C(=O)N3CCC34CN(C#N)C4)cc2)c1`, the Ratio IC50 in the data set listed under Homo sapiens [5], in the data set filed under Homo sapiens [7], in the data set listed under Homo sapiens [8] and in the data set listed under Homo sapiens [11] was above 100 each time. The same compound showed a half-life in [6] of 458 min. The IC50 in [4] came to 6.5 nM. Further, the inhibition in data set [9] stood at 6%; in data set [10], 4%.
In data set [6], `COc1cccc(-c2ccc(C(=O)NC3(C)CN(C#N)C3)cc2)c1` had a half-life of 902 min. The IC50 in [4] stood at 1.58 nM. The results for the inhibition in [9] and in data set [10] were 23% and 11%, respectively.
Regarding `N#CN1CC(OCc2ccc(-c3ccc4c(c3)OCCO4)cc2)(c2ccccc2)C1`, in [4], the IC50 came to 6.1 nM. Besides, the inhibition in data set [9] amounted to 99%; in data set [10], 13.5%.
On to `COc1cccc(-c2ccc(S(=O)(=O)NC3(C)CN(C#N)C3)cc2)c1`, for which the Ratio IC50 in the data set filed under Homo sapiens [5], in the data set listed under Homo sapiens [7] and in the data set listed under Homo sapiens [11] was above 100 throughout. Besides, the half-life in data set [6] came out at 221 min. Besides, the IC50 in [4] was 3.2 nM; in data set [12], 17.8 nM. Also, the inhibition in data set [10] was found to be 19%.
As for `N#CN1CC(CNS(=O)(=O)c2ccccc2)C1`, the IC50 on Cathepsin K came to 50 nM.
For `C[C@H]1[C@H](NC(=O)OCCCCC2CCCCC2)C(=O)N1c1cccc(S(C)(=O)=O)c1`, in data set [13], half-maximal inhibition (IC50) required 6 nM.
In the case of `COc1cccc(-c2ccc(COC3CN(C#N)C3)cc2)c1`, the Ratio in [1] is 3.05 ×10⁶ /M/s. In addition, the half-life came out at 204 min in data set [6], 189 min in data set [14] and 450 min in [15]. Further, the half-life at 1 µM came out at 10 min in data set [2] (microsomes) and 11.2 min in data set [3] (microsomes). In data set [4], this compound showed an IC50 of 0.89 nM.
In data set [4], `N#CN1CC(OCc2ccc(-c3ccc4c(c3)OCO4)cc2)(c2ccccc2)C1` came in with an IC50 of 9.2 nM. Further, the inhibition in [9] is 99%; in data set [10], 59%.
Take `COc1cccc(-c2ccc(COC3CN(C#N)C3)c(F)c2)c1`: half-maximal inhibition in [4] (IC50) was put at 0.47 nM. Also, in [15], the half-life is 271 min.
In the case of `COc1cccc(-c2ccc(COC3(c4ccccc4)CN(C#N)C3)cc2)c1`, the half-life at 1 µM in data set [2] (microsomes) was 14.5 min; in [3] (microsomes), 15.3 min. Moreover, the half-inhibitory concentration (IC50) in data set [4] was determined as 9.1 nM; in data set [12], 61 nM. Further, the inhibition in [10] was found to be 19.5%.
Take `COc1cccc(-c2ccc(COC3(C)CN(C#N)C3)cc2)c1`: the values for the Ratio IC50 in the data set listed under Homo sapiens [5], in the data set filed under Homo sapiens [8] and in the data set filed under Homo sapiens [11] were 500, 0.2 and 50, respectively. In addition, the IC50 on Monoglyceride lipase amounted to 1060 nM; in data set [4], 1.8 nM; in [12], 0.36 nM.
Take `COc1ccc(-c2ccc3c(c2)CN(C2CN(C#N)C2)C3)cc1F`: the half-life at 1 µM in data set [2] (microsomes) came out at 4.4 min; in data set [3] (microsomes), 14.7 min. In [4], this compound came in with an IC50 of 1.6 nM.
`COc1cccc(-c2ccc(S(=O)(=O)N3CCC34CN(C#N)C4)cc2)c1`: the Ratio IC50 in the data set filed under Homo sapiens [5], in the data set filed under Homo sapiens [7] and in the data set listed under Homo sapiens [11] was above 100 in each case. The compound further returned a half-life in data set [6] of 180 min. The concentration for half-maximal inhibition (IC50) is 2.8 nM in data set [4] and 10.2 nM in data set [12]. For the same compound, the inhibition in [10] turned out to be 14%.

What is called half-life is how long it takes for the measured level to halve. In general, IC50 refers to the midpoint of a concentration-inhibition curve. By inhibition is commonly meant the share of the control response that was lost under treatment.
